viability, differential viability (reversal) and inhibition data for 18 compounds are collected here from PubChem BioAssay.

The structures appear in SMILES notation. Calls of active or inactive are those of the source.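 The calls were made as follows, unless noted: active = viability at or below 30% in both replicate assays; inconclusive = viability at or below 30% in just one of the two assays; inactive = the rest.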

Experiment [1] can be described thus: SK-BR-3 cell growth inhibitors, pilot screen, 24 h, human (AID 572;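 active = viability at or below 10% of carrier control in both of two separate runs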;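 also: compound exposure lasted between 18 and 24 h rather than exactly 24 h; 100% = carrier-treated control wells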). The settings on record: SK-BR-3 viability, CellTiter-Glo luminescence, at 10 µM, stronger effect = lower value.
Experiment [2] in a line: HUVEC growth inhibition – cell-based, human, primary screen (AID 575).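 Also: 100% = median of untreated cell wells with 0.1% DMSO on each plate.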 Conditions: HUVEC proliferation, CellTiter-Glo luminescence, 72 h; at 10 µM; stronger effect = lower value. The procedure, abridged:
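Test system: HUVEC primary cells. Quantity: 1250 endothelial cells in each well. Dosing: single-point 10 µM, DMSO 0.1% final. Incubation: 72 h treatment at 37 °C. Measured by: CTG luminescence. Control set: DMSO cell controls and MePR drug controls. Plate: collagen-coated 384-well format.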

The nature of experiment [3]: growth inhibitors of H69AR lung tumor, primary screen, human, duplicate replicates (AID 580;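 active = viability at or under a set limit in both replicates, limit being median viability minus 3 SD, cut at about 48% in these data, passing the limit was not always enough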;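 also: 100% = mean luminescence of untreated wells and 0% = no signal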). Conditions: H69AR lung tumor cells viability, ATP luminescence, 72 h; at 10 µM; stronger effect = lower value.
Experiment [4] in a line: reversal of MRP1-mediated doxorubicin resistance, pilot screen, H69AR cells, doxorubicin co-treatment (AID 601;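 active = viability loss from added drug above about 55%, and viability with drug at most 40%, in both replicates, limit read from the data, passing the limit was not always enough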). The settings on record: CellTiter-Glo, 72 h, at 10 µM; for differential viability (reversal): stronger effect = higher value. Background: In ATP-based viability assays light output follows the ATP content of the culture.
Experiment [5] in a line: 384-well plate pilot, post-Golgi transport modulator project, inhibition of yeast transport mutant growth (AID 636; in the data active = inhibition above about 31%). The settings on record: absorbance 615 nm, about 18 h, stronger effect = higher value.
Experiment [6] can be described thus: growth suppression of yeast trafficking mutant, preliminary HTS, modulators of trafficking downstream of Golgi apparatus project, 1536-format plate, OD 615 nm (AID 637; in the data active = inhibition above about 30%). The settings on record: yeast transport mutant growth, absorbance 615 nm, 18 h; stronger effect = higher value.
The mark [7] stands for this setting: H69AR cells + 2 uM doxorubicin, measured here: viability with 2 uM doxorubicin, stronger effect = lower value.
The mark [8] stands for this setting: H69AR cells, compound alone cytotoxicity.

As to `O=C(Nc1ccccc1C(=O)NCCCn1ccnc1)c1ccccc1`, the viability in experiment [1] was 81% (inactive); in experiment [2], 94.4% (inactive); in experiment [3], 96.8% (inactive); in experiment [4] (setting [7]), 87.6%; in experiment [4] (setting [8]), 96.8%. For the same compound, in experiment [4] (H69AR cells + 2 uM doxorubicin), the differential viability (reversal) is 9.21% (inactive). Besides, the figures for the inhibition in experiment [5] and in experiment [6] were -6.62% (inactive) and -8% (inactive), respectively.

As to `O=C(NCc1ccco1)c1cccc(S(=O)(=O)N2CCCCC2)c1`, the viability in experiment [1] was 110% (inactive); in experiment [2] it was 99.3% (inactive); in experiment [3], 90.9% (inactive); in experiment [4] (setting [7]), 96%; in experiment [4] (setting [8]), 90.9%. Further, the differential viability (reversal) in experiment [4] (H69AR cells + 2 uM doxorubicin) is -5.04% (inactive). In addition, the results for the inhibition in experiment [5] and in experiment [6] were 4.66% (inactive) and 8.73% (inactive), respectively.

Regarding `Cc1cc(-c2ccccc2)nc(SCc2ccc(C(=O)O)o2)n1`, the viability in experiment [1] is 121% (inactive); in experiment [2], 103% (inactive); in experiment [3], 97.5% (inactive); in experiment [4] (setting [7]), 91.6%; in experiment [4] (setting [8]), 97.5%. The differential viability (reversal) in experiment [4] (H69AR cells + 2 uM doxorubicin) is 5.94% (inactive). Besides, the inhibition in experiment [5] is -5.6% (inactive); in experiment [6] it was 0.73% (inactive).

As to `O=C(Cn1cnc2c(cnn2-c2ccc(F)cc2)c1=O)N1CCN(c2ccccc2)CC1`, the viability is 97% (inactive) in experiment [1]; 94% (inactive) in experiment [2]; 70.3% (inactive) in experiment [3]; 65.8% in experiment [4] (setting [7]); 70.3% in experiment [4] (setting [8]). In experiment [4] (H69AR cells + 2 uM doxorubicin), the differential viability (reversal) is 4.54% (inactive). In addition, the results for the inhibition in experiment [5] and in experiment [6] were 0.39% (inactive) and -5.57% (inactive), respectively.

Regarding `CC(C)NC(=O)c1ccccc1NC(=O)CCS(=O)(=O)Cc1ccccc1`, the viability in experiment [1] is 116% (inactive); in experiment [2] it was 107% (inactive); in experiment [3] it was 87.7% (inactive); in experiment [4] (setting [7]), 89.1%; in experiment [4] (setting [8]), 87.7%. In addition, the differential viability (reversal) in experiment [4] (H69AR cells + 2 uM doxorubicin) was -1.34% (inactive). Besides, the values for the inhibition in experiment [5] and in experiment [6] were -1.64% (inactive) and 9.82% (inactive), respectively.

With `CCN1CCN(c2nc3c(c(=O)n(C)c(=O)n3C)n2Cc2cccc3ccccc23)CC1`, the viability in experiment [1] was 87% (inactive); in experiment [2] it was 104% (inactive); in experiment [3] it was 87.7% (inactive); in experiment [4] (setting [7]) it was 84.4%; in experiment [4] (setting [8]) it was 87.7%. In addition, the differential viability (reversal) in experiment [4] (H69AR cells + 2 uM doxorubicin) is 3.33% (inactive). Moreover, the inhibition was -6.58% (inactive) in experiment [5] and 0.91% (inactive) in experiment [6].

Take `COc1ccccc1OCc1ccc(C(=O)N2CCN(C(=O)c3ccco3)CC2)cc1`: the viability is 116% (inactive) in experiment [1]; 111% (inactive) in experiment [2]; 99.2% (inactive) in experiment [3]; 93.9% in experiment [4] (setting [7]); 99.2% in experiment [4] (setting [8]). Besides, the differential viability (reversal) in experiment [4] (H69AR cells + 2 uM doxorubicin) was 5.35% (inactive). Further, the inhibition in experiment [5] is -4.13% (inactive); in experiment [6] it was -9.82% (inactive).

Turning to `CCOC(=O)C1C2C=CC3(CN(Cc4ccco4)C(=O)C13)O2` (centres undefined), the viability in experiment [1] was 97% (inactive); in experiment [2] it was 95.6% (inactive); in experiment [3] it was 96.5% (inactive); in experiment [4] (setting [7]), 89.7%; in experiment [4] (setting [8]) it was 96.5%. The differential viability (reversal) in experiment [4] (H69AR cells + 2 uM doxorubicin) is 6.86% (inactive). The inhibition in experiment [5] was -6.99% (inactive); in experiment [6] it was 1.45% (inactive).

With `CC(Cc1ccc(O)c(O)c1)C(C)Cc1ccc(O)c(O)c1` (centres undefined), the viability is 87% (inactive) in experiment [1]; 22.3% (active) in experiment [2]; 77.4% (inactive) in experiment [3]; 79.1% in experiment [4] (setting [7]); 77.4% in experiment [4] (setting [8]). Moreover, in experiment [4] (H69AR cells + 2 uM doxorubicin), the differential viability (reversal) is -1.66% (inactive). Also, the inhibition in experiment [5] is -5.45% (inactive); in experiment [6] it was -6.33% (inactive).

For the compound `Cc1ccc(S(=O)(=O)N2CCN(C(=O)N3CCOCC3)C2C)cc1` (centres undefined), the viability in experiment [1] is 76% (inactive); in experiment [2], 103% (inactive); in experiment [3], 99% (inactive); in experiment [4] (setting [7]), 103%; in experiment [4] (setting [8]), 99%. Moreover, the differential viability (reversal) in experiment [4] (H69AR cells + 2 uM doxorubicin) is -4.24% (inactive). In addition, the inhibition in experiment [5] is -8.08% (inactive); in experiment [6], -2.18% (inactive).

As for `CCCCCn1c(CN2CCN(c3cccc(Cl)c3)CC2)nc2c1c(=O)n(C)c(=O)n2C`, the viability is 97% (inactive) in experiment [1]; 69.2% (inactive) in experiment [2]; 88% (inactive) in experiment [3]; 49.5% in experiment [4] (setting [7]); 88% in experiment [4] (setting [8]). Further, in experiment [4] (H69AR cells + 2 uM doxorubicin), the differential viability (reversal) is 38.5% (inactive). Also, the inhibition in experiment [5] is 7.7% (inactive); in experiment [6] it was 11.6% (inactive).

As to `Cn1c(=O)c2c(nc(Br)n2CCSc2nnnn2-c2ccccc2)n(C)c1=O`, the viability is 76% (inactive) in experiment [1]; 105% (inactive) in experiment [2]; 80.4% (inactive) in experiment [3]; 95.3% in experiment [4] (setting [7]); 80.4% in experiment [4] (setting [8]). Also, the differential viability (reversal) in experiment [4] (H69AR cells + 2 uM doxorubicin) was -14.9% (inactive). For the same compound, the values for the inhibition in experiment [5] and in experiment [6] were -4.59% (inactive) and -7.27% (inactive), respectively.

Take `Cc1ccc(NC(=O)COC(=O)c2ccn(C)n2)cc1`: the viability is 76% (inactive) in experiment [1]; 90.8% (inactive) in experiment [2]; 87.2% (inactive) in experiment [3]; 79.4% in experiment [4] (setting [7]); 87.2% in experiment [4] (setting [8]). The differential viability (reversal) in experiment [4] (H69AR cells + 2 uM doxorubicin) is 7.78% (inactive). The inhibition in experiment [5] was -2.74% (inactive); in experiment [6] it was -1.09% (inactive).

Regarding `O=C(CSc1nccn1Cc1ccccc1)Nc1nccs1`, the viability in experiment [1] is 90% (inactive); in experiment [2], 98.6% (inactive); in experiment [3], 108% (inactive); in experiment [4] (setting [7]), 101%; in experiment [4] (setting [8]) it was 108%. Moreover, in experiment [4] (H69AR cells + 2 uM doxorubicin), the differential viability (reversal) was 6.88% (inactive). The inhibition was -0.26% (inactive) in experiment [5] and 1.48% (inactive) in experiment [6].

Turning to `COc1ccccc1C(=O)N1CCN(C(=O)COc2cccc(C)c2)CC1`, the viability was 101% (inactive) in experiment [1]; 113% (inactive) in experiment [2]; 88.6% (inactive) in experiment [3]; 85.9% in experiment [4] (setting [7]); 88.6% in experiment [4] (setting [8]). For the same compound, the differential viability (reversal) in experiment [4] (H69AR cells + 2 uM doxorubicin) was 2.75% (inactive). Also, the inhibition in experiment [5] was -7.84% (inactive); in experiment [6], -0.73% (inactive).

For `Cc1cccc(CC2CC(=O)N(c3ccccc3)C2=O)c1` (centres undefined), the viability in experiment [1] was 117% (inactive); in experiment [2] it was 101% (inactive); in experiment [3], 102% (inactive); in experiment [4] (setting [7]), 91.9%; in experiment [4] (setting [8]), 102%. Also, the differential viability (reversal) in experiment [4] (H69AR cells + 2 uM doxorubicin) is 10.5% (inactive). Further, the inhibition in experiment [5] was -3.77% (inactive); in experiment [6], -5.9% (inactive).

As for `Cc1c(C(=O)NCc2ccccn2)sc2nc(-c3ccc(F)cc3)cn12`, the viability was 119% (inactive) in experiment [1]; 89.4% (inactive) in experiment [2]; 95.4% (inactive) in experiment [3]; 82.3% in experiment [4] (setting [7]); 95.4% in experiment [4] (setting [8]). Besides, in experiment [4] (H69AR cells + 2 uM doxorubicin), the differential viability (reversal) is 13.1% (inactive). Moreover, the figures for the inhibition in experiment [5] and in experiment [6] were -3.12% (inactive) and 3.77% (inactive), respectively.

Turning to `COc1ccc(CCNC(=O)CSCc2n[nH]c(=O)[nH]2)cc1OC`, the viability in experiment [1] is 110% (inactive); in experiment [2], 89.3% (inactive); in experiment [3] it was 88.5% (inactive); in experiment [4] (setting [7]), 88.6%; in experiment [4] (setting [8]), 88.5%. In experiment [4] (H69AR cells + 2 uM doxorubicin), the differential viability (reversal) is -0.08% (inactive). The inhibition in experiment [5] is -10.7% (inactive); in experiment [6] it was 0% (inactive).

A word on the viability: it is a read-out of living cells in per cent, often relative to untreated cells. For orientation: inhibition means the relative decrease from the control value, in per cent.
